Experiments:
Oryctolagus cuniculus [1] = experiment: Evaluation of formation of 3-Methyl-thiazolidin-2-ylideneamine from the radiolabeled compound, orally administered, from rabbit 1,2 lung was analyzed by Gas-liquid chromatographic analysis; format: ADME, organism-based; conditions: in vivo, po
Procedure, shortened: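 Rabbit 1 was given [14C]-labelled parent amide, 100 mg/kg (204.6 dpm/μg), orally by gavage and killed 2 h later. Urine (0-2 h), blood, liver, lung and kidney were collected. Samples were extracted, trimethylsilylated with BSA/pyridine at 70 °C for 12-16 h, and run by GLC on 3% OV-210 at 95 °C against the internal standard 3-ethyl-2-thiazolidinimine. Output is % of radioactivity present as the metabolite, mean of two determinations.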

Oryctolagus cuniculus [2] = experiment: Radioactivity measurements were performed following oral administration of the 100 mg/kg in rabbit 8 after 6 hr in plasma; format: ADME, organism-based; design: dose 100 mg/kg, route oral; conditions: in vivo
Procedure, shortened: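 Male rabbits (900-1060 g) received [14C]-labelled parent amide, 100 mg/kg (251.7 dpm/μg, pH about 4.5), by gavage. At 2 or 6 h they were killed by air injection into the ear vein. Blood was drawn by cardiac puncture; brain and lung were homogenized in water (1 g = 10 mL). Radioactivity is expressed as μg equivalents of parent per g or mL.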

Work on `CN1CCS/C1=N\C(=O)CCC(=O)/N=C1/SCCN1C` yielded a Radioactivity (Oryctolagus cuniculus [1]) of 92.9% and a Radioactivity level (Oryctolagus cuniculus [2]) of 4 µg/mL.

— ChEMBL document CHEMBL1121475, “Inhibitors of indoleethylamine N-methyltransferase. Derivatives of 3-methyl-2-thiazolidinimine. In vitro, in vivo, and metabolic studies” (J Med Chem, 1980)
